Data: ChEMBL document CHEMBL1128547, “Selective inhibitors of Candida albicans dihydrofolate reductase: activity and selectivity of 5-(arylthio)-2,4-diaminoquinazolines” (J Med Chem, 1995)
Values after ≈ are worked out from the molar mass of the structure shown.

How the values were obtained:
[1] = test system: Candida albicans; experiment: Ratio of I50 evaluated for inhibition of DHFR in humans to Candida albicans
Method in brief: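 Selectivity index is the human DHFR I50 divided by the C. albicans DHFR I50. The C. albicans enzyme (E. coli-expressed, 0.2 nM) was run in 0.1 M imidazole chloride, pH 6.4. Recombinant human enzyme (2 nM) was run in 50 mM Sorenson's phosphate, pH 7.0. Enzyme, NADPH and inhibitor were preincubated 2 min before substrate was added. I50 came from linear regression of % inhibition of steady-state velocity vs log concentration.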

[2] = test system: Candida albicans; experiment: Minimum inhibitory concentration required to inhibit Candida albicans (in vitro); format: functional
Method in brief: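 Broth dilution in defined medium (NH4Cl, K2HPO4, MgSO4, sodium citrate, PIPES, biotin, glucose; pH 7.1), strain P712 from frozen log-phase stocks. Inoculum 4500 CFU per 3 mL tube, final drug 50–0.01 μg/mL, or microtiter wells (0.05 mL) with 4-fold dilutions. 28 °C, 160 rpm, 20–24 h.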

Structure (SMILES) | Selectivity index [1] | MIC [2] [µg/mL]
Nc1nc(N)c2c(Sc3ccc(C(F)(F)F)cc3)cccc2n1 | 5 | 25 (≈ 74.3 µM)
CC(C)(C)c1ccc(Sc2c(C#N)ccc3nc(N)nc(N)c23)cc1 |  | > 5
Nc1nc(N)c2c(Sc3ccccc3)cccc2n1 |  | 0.05 (≈ 0.186 µM)
Nc1nc(N)c2c(Sc3ccc(Cl)cc3)cccc2n1 |  | 0.5 (≈ 1.65 µM)
Cc1ccc(Sc2cccc3nc(N)nc(N)c23)cc1 |  | 0.25 (≈ 0.885 µM)
COc1ccc(OC)c(Cc2cnc3nc(N)nc(N)c3c2C)c1 [PIRITREXIM] |  | > 10
CCOc1ccc2nc(N)nc(N)c2c1Sc1ccc(C(C)(C)C)cc1 |  | 1 (≈ 2.71 µM)
Nc1nc(N)c2c(Sc3cccc(Cl)c3)cccc2n1 | 6 | 0.5 (≈ 1.65 µM)
COc1cc(NCc2ccc3nc(N)nc(N)c3c2C)cc(OC)c1OC [TRIMETREXATE] |  | > 50
COc1cc(Sc2cccc3nc(N)nc(N)c23)cc(OC)c1OC |  | 5 (≈ 13.9 µM)
COc1cccc(Sc2cccc3nc(N)nc(N)c23)c1 |  | 0.25 (≈ 0.838 µM)
COc1ccc(Sc2cccc3nc(N)nc(N)c23)cc1OC | 79 | > 50
COc1cc(Cc2cnc(N)nc2N)cc(OC)c1OC [TRIMETHOPRIM] |  | > 50
Nc1nc(N)c2c(Sc3ccc(N4CCOCC4)cc3)cccc2n1 |  | > 50
CC(C)(C)c1ccc(Sc2cccc3nc(N)nc(N)c23)cc1 |  | 0.1 (≈ 0.308 µM)
CC(C)COc1ccc2nc(N)nc(N)c2c1Sc1ccc(C(C)(C)C)cc1 | 10 | 0.8 (≈ 2.02 µM)

Structure (SMILES) | Selectivity index [1] | MIC [2] [µg/mL]
Nc1ccc(Sc2cccc3nc(N)nc(N)c23)cc1 | 5 | 2.5 (≈ 8.82 µM)
Nc1nc(N)c2c(Sc3ccc([N+](=O)[O-])cc3)cccc2n1 | 100 | 50 (≈ 160 µM)
Nc1nc(N)c2c(Sc3ccc(F)cc3)cccc2n1 | 40 | 0.25 (≈ 0.873 µM)
COc1ccc(Sc2cccc3nc(N)nc(N)c23)cc1 |  | 0.25 (≈ 0.838 µM)
CCN(CC)c1ccc(Sc2cccc3nc(N)nc(N)c23)cc1 |  | 2.5 (≈ 7.36 µM)
Nc1nc(N)c2c(Sc3ccc(C4CCCCC4)cc3)cccc2n1 | > 200 | 1 (≈ 2.85 µM)
Nc1nc(N)c2c(Sc3ccc(O)cc3)cccc2n1 | 5 | 10 (≈ 35.2 µM)
CCC(C)(C)c1ccc(Sc2cccc3nc(N)nc(N)c23)cc1 | 10 | 10 (≈ 29.5 µM)
CCc1nc(N)nc(N)c1-c1ccc(Cl)cc1 [PYRIMETHAMINE] |  | > 50
CC(C)(C)c1ccc(Sc2c(N)ccc3nc(N)nc(N)c23)cc1 |  | 5 (≈ 14.7 µM)
N#Cc1ccc(Sc2cccc3nc(N)nc(N)c23)cc1 | 100 | > 50
COc1ccccc1Sc1cccc2nc(N)nc(N)c12 | 4 | 10 (≈ 33.5 µM)
CCCCCCc1ccc(Sc2cccc3nc(N)nc(N)c23)cc1 |  | 50 (≈ 142 µM)
Nc1nc(N)c2c(Sc3ccccc3Cl)cccc2n1 | 2 | 1 (≈ 3.3 µM)
Nc1nc(N)c2c(Sc3ccc(Br)cc3)cccc2n1 | 100 | 0.25 (≈ 0.72 µM)
CC(C)c1ccc(Sc2cccc3nc(N)nc(N)c23)cc1 |  | 0.25 (≈ 0.805 µM)
